Results gathered from unrelated publications.
Lines come from different studies, so protocols differ.
Target: Casein kinase I isoform delta (CSNK1D, Homo sapiens, UniProt P48730)

| SMILES | effect on | technique | tested at | remaining binding |
| --- | --- | --- | --- | --- |
| C=CC(=O)N1CCC(C(=O)NCC(=O)N2CCN(c3nc(-c4cnc(N)nc4C(F)F)nc(N4CCOCC4)n3)CC2)CC1 | binding | competition with immobilised ligand | 1 µM | 100% |
| CN(C)c1nccc(-c2cnn3ncccc23)n1 | binding |  | 1 µM | 62% |
| NC(=O)c1nc(Nc2ccccc2)sc1NC(=O)C1CCCCC1 | cell-free assay | competition with immobilised ligand | 10 µM | 6.8% |
| CCN1CCN(Cc2ccc(C(=O)Nc3ccc(C)c(Oc4ccc5c(c4)CC(=O)N5)c3)cc2C(F)(F)F)CC1 | binding | competition with immobilised ligand | 1 µM | 88% |
| O=C(Nc1c[nH]nc1C(=O)NC1CCNCC1)c1cc(F)cc(F)c1 | binding | competition with immobilised ligand | 1 µM | 95% |
| CC1CCCN1c1nccc(-c2cnn3ncccc23)n1 (stereo not drawn) | binding |  | 1 µM | 100% |
| Cc1cc(C)c(-n2ccn3nc(-c4cccnc4)cc23)cc1NC(=O)c1cc(C#N)cc(S(F)(F)(F)(F)F)c1 | cell-free assay | competition with immobilised ligand | 0.1 µM | 100% |
| C[C@@H]1CCN(c2nccc(-c3cnn4ncccc34)n2)C1 | binding |  | 1 µM | 64% |
| COc1cnc(Nc2cccc(S(N)(=O)=O)c2)nc1N1CCN(c2ccccc2)CC1 | binding | competition with immobilised ligand | 1 µM | 97% |
| CN(C)c1ncnc(-c2ccc3nc(Nc4cc(CN5CCN(C(=O)CC(F)(F)F)CC5)ccn4)[nH]c3c2)c1Cl | cell-free assay | competition with immobilised ligand | 1 µM | 83% |
| F[C@@H]1CCN(c2nccc(-c3cnn4ncccc34)n2)C1 | binding |  | 1 µM | 83% |
| COc1ccc2c(c1)O[C@H](c1ccc(OC)c(OC)c1)C[C@@H]2NC(=O)C1(c2ccc3c(c2)OC(F)(F)O3)CC1 | cell-free assay | competition with immobilised ligand | 1 µM | 92% |
| CN(c1nccc(-c2cnn3ncccc23)n1)C1CC1 | binding |  | 1 µM | 100% |
| O=C(NCCCN1CCOCC1)c1ccc(Nc2nccc(-c3cc4ccccc4s3)n2)cc1 | binding | competition with immobilised ligand | 1 µM | 92% |
| O=C(Nc1cccnn1)N1CCC(=Cc2cccc(Oc3ccc(C(F)(F)F)cn3)c2)CC1 | cell-free assay | competition with immobilised ligand | 1 µM | 100% |
| CN(C)c1ncc(F)c(-c2cnn3ncccc23)n1 | binding |  | 1 µM | 100% |
| O=C(c1ccc(Nc2nccc(-c3cc4ccccc4s3)n2)cc1)N1CCC(N2CCCC2)CC1 | binding | competition with immobilised ligand | 1 µM | 100% |
| COc1ncc2cc3ccccc3nc2c1C#N | cell-free assay | competition with immobilised ligand | 5 µM | 93% |
| CC(=O)C1=C(C)N(c2cccc(C(F)(F)F)c2)C(=O)N[C@@H]1c1ccc(C#N)nc1 | cell-free assay | competition with immobilised ligand | 1 µM | 100% |
| O=C(c1ccc(Nc2ncc(Cl)c(-c3ccc(Cl)s3)n2)cc1)N1CCC(N2CCCC2)CC1 | binding | competition with immobilised ligand | 1 µM | 100% |
| CN(C(=O)c1ccccc1)c1cc(N(C)c2ccc3c(c2)CCc2ccc(C(=O)NCCN4CCOCC4)cc2C3=O)ccc1F | cell-free assay | competition with immobilised ligand | 1 µM | 100% |
| Nc1ncc2c(n1)-c1c([nH]c3ccc(C#CC4CC4)cc13)CCCC2 | binding | competition with immobilised ligand | 1 µM | 91% |
| N#Cc1ccc(Nc2ccc3[nH]c(=O)[nH]c3c2)c(Cl)c1 | cell-free assay | competition with immobilised ligand | 1 µM | 100% |
| CNC(=O)[C@@H]1CC[C@@H](n2c(-c3ccc4cnccc4c3)nc3ccc(C(=O)NCc4cccc(C(N)=O)c4)cc32)C1 | binding | competition with immobilised ligand | 1 µM | 100% |
